Results reported in ChEMBL document CHEMBL1130097, “Synthesis and anti-HIV-1 activity of a series of 1-alkoxy-5-alkyl-6-(arylthio)uracils” (J Med Chem, 1997).

Key:
[1] = system: Human immunodeficiency virus 1; assay: Concentration required to achieve 50% protection of CEM-SS cells against the cytopathic effect of HIV-1.; format: functional, organism-based; settings: Human immunodeficiency virus 1, CEM-SS
CEM-SS [2] = assay: Cytotoxic concentration required to reduce the viability of mock infected CEM-SS by 50%.; format: functional; settings: Homo sapiens
[3] = (§1) Selectivity Index measured as ratio of CC50 to that of EC50.; format: functional, CCRF-CEM
CEM-SS [4] = assay: Cytotoxic concentration required to reduce the viability of mock infected CEM-SS cells by 50%.; format: functional; settings: Homo sapiens
CCRF-CEM [5] = assay: Effective concentration for inhibition of […] replication in CEM cells.; format: functional, cell-based; settings: Homo sapiens
CCRF-CEM [6] = assay: Cytotoxic concentration for inhibition of […] replication in CEM cells.; format: functional; settings: Homo sapiens
CEM-V [7] = assay: Cytotoxic concentration required to reduce the viability of mock-infected CEM-V cells by 50%; format: functional; settings: Homo sapiens
CEM-V [8] = assay: Inhibition of HIV-1 replication in CEM-V cells; format: functional, cell-based; settings: Homo sapiens
[9] = as §1; format: functional
[10] = system: Avian myeloblastosis virus; assay: Inhibitory effect on recombinant AMV reverse transcriptase; format: functional
In short: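 Recombinant RT (0.05 unit of HIV-1, AMV or Mo-MuLV) in 50 mM Tris-HCl pH 7.8, 50 mM KCl, 30 mM MgCl2, 1 mM DTT and 0.01% Triton X-100. Template poly r(A)d(T)12-18 (5.0 μg) with 0.5 μCi [3H]dTTP. Compound added in DMSO (final below 1%), 1 h at 37 °C. Reaction stopped with cold 20% TCA and precipitate counted. […] Means of at least three independent experiments run in duplicate.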

[11] = Cytotoxic concentration for inhibition of HIV-1 replication in human peripheral Blood mononuclear cells.(PBMCs); format: functional
[12] = Effective concentration for inhibition of HIV-1 replication in human peripheral Blood mononuclear cells.(PBMCs); format: functional
In short: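 PBMCs from healthy seronegative donors were isolated on Ficoll-Hypaque and stimulated 24 h with PHA (10 μg/mL). Cells at 1×10^6 cells/mL were infected with HIV-1 HTLV-IIIB at MOI 0.01, with 2-h adsorption followed by three washes. Culture was in RPMI 1640 with IL-2 (2 U/mL) and 10% FBS with compound at 37 °C, split 1:2 with fresh drug on days 4 and 8. On day 12, supernatant p24 was measured by ELISA in triplicate. […] Means of two independent experiments run in duplicate.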

[13] = Selectivity Index measured as ratio of CC50 to that of EC50 in PBMCs; format: functional
In short: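 HIV-1 (HTLV-IIIB) in PHA-stimulated PBMCs from healthy seronegative donors. Cells were infected at MOI 0.01 for 2 h, washed, then grown with compound in RPMI 1640 with IL-2 and 10% FBS at 37 °C. Cultures were split 1:2 with fresh compound on days 4 and 8. p24 was read by ELISA on day 12. Cytotoxicity was measured by [3H]thymidine incorporation. SI = CC50/EC50, means of two independent experiments in duplicate.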

[14] = system: Avian myeloblastosis virus; assay: Inhibitory effect on recombinant AMV reverse transcriptase (Avian Myeloblastosis Virus, AMV); format: functional
In short: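 Recombinant RT (0.05 unit each of HIV-1, AMV or Mo-MuLV enzyme) in 50 mM Tris-HCl pH 7.8, 50 mM KCl, 30 mM MgCl2, 1 mM DTT, 0.01% Triton X-100, with poly r(A)d(T)12-18 template and [3H]dTTP. Compounds added from DMSO (final below 1%), 1 h at 37 °C. Stopped with cold 20% TCA; precipitate counted.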

Row | SMILES | EC50 [1] [µM] | Selectivity index [3] | CC50 (CEM-SS [4]) [µM] | further results
1 | Cc1cc(C)cc(Sc2c(C)c(=O)[nH]c(=O)n2OCCc2ccccc2)c1 | 3.08 | >39 | – | CC50 (CEM-SS [2]): > 121 µM
2 | CC(C)c1c(Sc2ccccc2)n(OCCCO)c(=O)[nH]c1=O | 19 | 8.9 | 170 | –
3 | CCCOn1c(Sc2ccccc2C)c(C(C)C)c(=O)[nH]c1=O | 13.9 | 2.9 | 41 | –
4 | CCCOn1c(Sc2cc(C)cc(C)c2)c(CC)c(=O)[nH]c1=O | 0.35 | 154 | 54 | –
5 | CCCOn1c(Sc2ccc(C)cc2)c(C(C)C)c(=O)[nH]c1=O | – | – | – | CC50 (CEM-SS [2]): 69 µM
6 | Cc1cc(C)cc(Sc2c(C3CC3)c(=O)[nH]c(=O)n2OCc2ccccc2)c1 | 15.9 | >13 | > 200 | –
7 | Nc1ccn([C@H]2CC[C@@H](CO)O2)c(=O)n1 [ZALCITABINE] | 0.19 | >53 | > 10 | –
8 | Cc1cc(C)cc(Sc2c(C3CC3)c(=O)[nH]c(=O)n2OCCCO)c1 | 15.1 | 8.5 | 128 | –
9 | CCCOn1c(Sc2cc(C)cc(C)c2)c(C2CC2)c(=O)[nH]c1=O | 6.12 | 4.9 | 30 | –
10 | Cc1cc(C)cc(Sc2c(C(C)C)c(=O)[nH]c(=O)n2OCc2ccccc2)c1 | 8.45 | 2.8 | 24 | –
11 | CC(C)c1c(Sc2cc(F)cc(F)c2)n(OCCCO)c(=O)[nH]c1=O | 7.52 | 20 | 150 | –
12 | CCCOn1c(Sc2ccccc2)c(C(C)C)c(=O)[nH]c1=O | 6.75 | 11 | 75 | –
13 | Cc1c(Sc2ccccc2)n(COCCO)c(=O)[nH]c1=O [HEPT] | – | 48 | – | EC50 (CCRF-CEM [5]): 8.3 µM; CC50 (CCRF-CEM [6]): 400 µM
14 | CCc1c(Sc2cc(C)cc(C)c2)n(OCc2ccccc2)c(=O)[nH]c1=O | 5.77 | >35 | > 200 | –
15 | Cc1cc(C)cc(Sc2c(C)c(=O)[nH]c(=O)n2OCCCO)c1 | 5.55 | 25 | 140 | –
16 | CC(C)c1c(Sc2cccc(F)c2)n(OCCCO)c(=O)[nH]c1=O | – | – | 3.4 | –
17 | CCCc1c(Sc2cc(C)cc(C)c2)n(OCCc2ccccc2)c(=O)[nH]c1=O | 0.7 | 41 | 29 | –
18 | O=c1[nH]cnc2c1ncn2[C@H]1CC[C@@H](CO)O1 [DIDANOSINE] | – | – | – | CC50 (CEM-V [7]): > 10 µM; EC50 (CEM-V [8]): 2.8 µM; Selectivity index [9]: > 3.6
19 | Cc1cc(C)cc(Sc2c(C(C)C)c(=O)[nH]c(=O)n2OCCOc2ccccc2)c1 | 0.46 | 35 | 16 | –
20 | Cc1cc(C)cc(Sc2c(C(C)C)c(=O)[nH]c(=O)n2OCCCO)c1 | 0.19 | 395 | 75 | –
21 | CCCOn1c(Sc2cc(C)cc(C)c2)c(C(C)C)c(=O)[nH]c1=O | 0.064 | – | – | IC50 [10]: > 100 µM; CC50 (CEM-SS [2]): 33 µM; CC50 [11]: 70 µM; EC50 [12]: 0.15 µM

Row | SMILES | EC50 [1] [µM] | Selectivity index [3] | CC50 (CEM-SS [4]) [µM] | further results
22 | CCCCOn1c(Sc2cc(C)cc(C)c2)c(CC)c(=O)[nH]c1=O | 0.97 | 41 | 40 | –
23 | CCCc1c(Sc2cc(C)cc(C)c2)n(OCc2ccccc2)c(=O)[nH]c1=O | 10.3 | 11 | 114 | –
24 | CCCOn1c(Sc2cc(F)cc(F)c2)c(C(C)C)c(=O)[nH]c1=O | 2.39 | >84 | > 200 | –
25 | CCCOn1c(Sc2cccc(F)c2)c(C(C)C)c(=O)[nH]c1=O | 1.9 | 38 | 72 | –
26 | Cc1cn([C@H]2C[C@H](N=[N+]=[N-])[C@@H](CO)O2)c(=O)[nH]c1=O [ZIDOVUDINE] | 0.0045 | >220 | > 1 | CC50 [11]: 149 µM; Selectivity index [13]: 16556; EC50 [12]: 0.009 µM
27 | CCCc1c(Sc2cc(C)cc(C)c2)n(OCCCO)c(=O)[nH]c1=O | 8.22 | 13 | 107 | –
28 | CCc1c(Sc2cc(C)cc(C)c2)n(OCCc2ccccc2)c(=O)[nH]c1=O | 0.46 | 78 | 36 | –
29 | CCCOn1c(Sc2cc(C)cc(C)c2)c(CCC)c(=O)[nH]c1=O | 2.57 | 18 | 45 | –
30 | Cc1cc(C)cc(Sc2c(C)c(=O)[nH]c(=O)n2OCc2ccccc2)c1 | 10.1 | >20 | > 200 | –
31 | Cc1cccc(Sc2c(C(C)C)c(=O)[nH]c(=O)n2OCCCO)c1 | 4.7 | 28 | 118 | –
32 | Cc1cc(C)cc(Sc2c(C(C)C)c(=O)[nH]c(=O)n2OCCc2ccccc2)c1 | 0.49 | 31 | 15 | –
33 | CCCOn1c(Sc2cc(C)cc(C)c2)c(C)c(=O)[nH]c1=O | 0.93 | 69 | 64 | –
34 | Cc1cccc(CCOn2c(Sc3cc(C)cc(C)c3)c(C(C)C)c(=O)[nH]c2=O)c1 | 0.84 | 15 | 13 | –
35 | CCCOn1c(Sc2cccc(C)c2)c(C(C)C)c(=O)[nH]c1=O | 0.98 | 41 | 40 | –
36 | CCCCOn1c(Sc2cc(C)cc(C)c2)c(C(C)C)c(=O)[nH]c1=O | 0.42 | 71 | 30 | –
37 | O=C(O)P(=O)(O)O [FOSCARNET SODIUM] | – | – | – | IC50 [14]: 9.31 µM
38 | CCc1c(Sc2cc(C)cc(C)c2)n(OCCOC)c(=O)[nH]c1=O | 1.97 | 69 | 136 | –
39 | COCCOn1c(Sc2cc(C)cc(C)c2)c(C(C)C)c(=O)[nH]c1=O | 0.43 | 223 | 96 | –
40 | CCc1c(Sc2cc(C)cc(C)c2)n(OCCCO)c(=O)[nH]c1=O | 0.54 | 228 | 123 | –
41 | Cc1cc(C)cc(Sc2c(C3CC3)c(=O)[nH]c(=O)n2OCCc2ccccc2)c1 | 6.03 | 7.1 | 43 | –
